Results reported in ChEMBL document CHEMBL4396900, “Extending Cross Metathesis To Identify Selective HDAC Inhibitors: Synthesis, Biological Activities, and Modeling” (ACS Med Chem Lett, 2019).
One block for each molecule: values may come before it. Active and inactive are the calls of the source. No cut-off for these calls is given here.

Tests used:
[1] = biological target: Histone deacetylase; type: cell-based, Homo sapiens
[2] = cells; type: functional, cell-based; details: Homo sapiens, 72 h
[3] = cells; type: functional, cell-based; details: Homo sapiens, 72 h; remark: listed apart in the source
[4] = test system: A549; experiment: cells; type: functional, cell-based; details: Homo sapiens, A549, 72 h
[5] = cells; type: functional, cell-based; details: Homo sapiens, 72 h; remark: listed apart in the source
[6] = biological target: NAD-dependent protein deacetylase sirtuin-2 (Homo sapiens, UniProt Q8IXJ6); experiment: Inhibition of human recombinant sirtuin 2 using fluoro-lysine sirtuin 2 deacetylase substrate measured after 60 mins by fluorimetry assay
[7] = biological target: Histone deacetylase 9 (Homo sapiens, UniProt Q9UKV0); experiment: Inhibition of human recombinant HDAC9 using fluorogenic HDAC substrate class 2a measured after 30 mins by fluorimetry assay
[8] = biological target: Histone deacetylase 8 (Homo sapiens, UniProt Q9BY41); experiment: Inhibition of human recombinant HDAC8 using fluorogenic HDAC substrate measured after 60 mins by fluorimetry assay
[9] = biological target: T1, Histone deacetylase 1 (Homo sapiens, UniProt Q13547); experiment: Inhibition of human recombinant HDAC1 at 10 uM using fluorogenic HDAC substrate measured after 15 mins by fluorimetry assay relative to control
[10] = biological target: T2, Histone deacetylase 2 (Homo sapiens, UniProt Q92769); experiment: Inhibition of human recombinant HDAC2 at 10 uM using fluorogenic HDAC substrate measured after 15 mins by fluorimetry assay relative to control
[11] = biological target: T3, Histone deacetylase 3 (Homo sapiens, UniProt O15379); experiment: Inhibition of human recombinant HDAC3 at 10 uM using fluorogenic HDAC substrate measured after 10 mins by fluorimetry assay relative to control
[12] = biological target: T4, Histone deacetylase 4 (Homo sapiens, UniProt P56524); experiment: Inhibition of human recombinant HDAC4 at 10 uM using fluorogenic HDAC substrate class 2a measured after 30 mins by fluorimetry assay relative to control
[13] = biological target: T5, Histone deacetylase 5 (Homo sapiens, UniProt Q9UQL6); experiment: Inhibition of human recombinant HDAC5 at 10 uM using fluorogenic HDAC substrate class 2a measured after 30 mins by fluorimetry assay relative to control
[14] = biological target: T6, Protein deacetylase HDAC6 (Homo sapiens) (UniProt Q9UBN7); experiment: Inhibition of human recombinant HDAC6 at 10 uM using fluorogenic HDAC substrate measured after 30 mins by fluorimetry assay relative to control
T6 sequence (whole entry): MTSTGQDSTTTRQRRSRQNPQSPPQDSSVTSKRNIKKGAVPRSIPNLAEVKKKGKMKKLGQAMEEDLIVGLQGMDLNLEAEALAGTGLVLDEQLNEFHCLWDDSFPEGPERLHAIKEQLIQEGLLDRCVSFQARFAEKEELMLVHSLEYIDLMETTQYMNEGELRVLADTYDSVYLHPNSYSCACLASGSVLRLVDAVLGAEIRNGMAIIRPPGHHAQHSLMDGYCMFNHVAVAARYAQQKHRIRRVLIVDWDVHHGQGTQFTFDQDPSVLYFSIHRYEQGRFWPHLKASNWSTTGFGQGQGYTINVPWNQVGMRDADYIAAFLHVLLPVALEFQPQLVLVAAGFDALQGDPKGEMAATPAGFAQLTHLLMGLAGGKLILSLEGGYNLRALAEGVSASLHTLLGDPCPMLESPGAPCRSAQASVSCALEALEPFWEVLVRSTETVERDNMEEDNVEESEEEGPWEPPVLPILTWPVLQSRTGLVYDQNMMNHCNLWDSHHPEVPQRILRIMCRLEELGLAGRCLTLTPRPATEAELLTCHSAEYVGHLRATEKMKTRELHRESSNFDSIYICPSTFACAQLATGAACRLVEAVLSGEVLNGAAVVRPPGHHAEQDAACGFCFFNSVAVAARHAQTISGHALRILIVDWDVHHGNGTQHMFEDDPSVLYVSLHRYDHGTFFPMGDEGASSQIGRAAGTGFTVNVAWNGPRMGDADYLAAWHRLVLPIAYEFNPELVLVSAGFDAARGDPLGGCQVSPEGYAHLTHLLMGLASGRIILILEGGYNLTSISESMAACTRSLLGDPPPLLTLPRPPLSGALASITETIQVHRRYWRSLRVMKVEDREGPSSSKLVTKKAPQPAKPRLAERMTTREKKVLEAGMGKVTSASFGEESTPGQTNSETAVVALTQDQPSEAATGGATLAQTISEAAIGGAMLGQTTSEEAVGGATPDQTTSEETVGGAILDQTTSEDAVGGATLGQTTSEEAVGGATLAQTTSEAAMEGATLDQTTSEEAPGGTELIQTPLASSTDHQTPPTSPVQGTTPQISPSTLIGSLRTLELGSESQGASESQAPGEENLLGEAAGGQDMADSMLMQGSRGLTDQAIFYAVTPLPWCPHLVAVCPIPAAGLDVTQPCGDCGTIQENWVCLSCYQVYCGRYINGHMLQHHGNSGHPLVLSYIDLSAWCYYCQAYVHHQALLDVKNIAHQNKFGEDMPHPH

[15] = biological target: Histone deacetylase 8 (Homo sapiens) (UniProt Q9BY41); experiment: Inhibition of human recombinant HDAC8 at 10 uM using fluorogenic HDAC substrate measured after 60 mins by fluorimetry assay relative to control
[16] = biological target: Polyamine deacetylase HDAC10 (Homo sapiens) (UniProt Q969S8); experiment: Inhibition of human recombinant HDAC10 at 10 uM using fluorogenic HDAC substrate measured after 45 mins by fluorimetry assay relative to control
[17] = biological target: Histone deacetylase 11 (Homo sapiens) (UniProt Q96DB2); experiment: Inhibition of human recombinant HDAC11 at 10 uM using fluorogenic HDAC substrate class 2a measured after 30 mins by fluorimetry assay relative to control
[18] = biological target: NAD-dependent protein deacetylase sirtuin-1 (Homo sapiens) (UniProt Q96EB6); experiment: Inhibition of human recombinant sirtuin 1 at 10 uM using fluorogenic HDAC substrate measured after 20 mins by fluorimetry assay relative to control
[19] = biological target: NAD-dependent protein deacetylase sirtuin-3, mitochondrial (Homo sapiens) (UniProt Q9NTG7); experiment: Inhibition of human recombinant sirtuin 3 at 10 uM using fluoro-lysine sirtuin 2 deacetylase substrate measured after 45 mins by fluorimetry assay relative to control
[20] = biological target: T1, Histone deacetylase 1; experiment: Inhibition of human recombinant HDAC1 using fluorogenic HDAC substrate measured after 15 mins by fluorimetry assay
[21] = biological target: T2, Histone deacetylase 2; experiment: Inhibition of human recombinant HDAC2 using fluorogenic HDAC substrate measured after 15 mins by fluorimetry assay
[22] = biological target: T3, Histone deacetylase 3
[23] = biological target: T4, Histone deacetylase 4; experiment: Inhibition of human recombinant HDAC4 using fluorogenic HDAC substrate class 2a measured after 30 mins by fluorimetry assay
[24] = biological target: T5, Histone deacetylase 5; experiment: Inhibition of human recombinant HDAC5 using fluorogenic HDAC substrate class 2a measured after 30 mins by fluorimetry assay
[25] = biological target: Protein deacetylase HDAC6 (Homo sapiens, UniProt Q9UBN7); experiment: Inhibition of human recombinant HDAC6 using fluorogenic HDAC substrate measured after 30 mins by fluorimetry assay
[26] = biological target: Histone deacetylase 7 (Homo sapiens, UniProt Q8WUI4); experiment: Inhibition of human recombinant HDAC7 using fluorogenic HDAC substrate class 2a measured after 45 mins by fluorimetry assay
[27] = species: Homo sapiens; experiment: Selectivity ratio of IC50 for human recombinant HDAC10 to IC50 for human recombinant HDAC6
[28] = species: Homo sapiens; experiment: Selectivity ratio of IC50 for human recombinant HDAC11 to IC50 for human recombinant HDAC6
[29] = species: Homo sapiens; experiment: Selectivity ratio of IC50 for human recombinant HDAC8 to IC50 for human recombinant HDAC6
[30] = species: Homo sapiens; experiment: Selectivity ratio of IC50 for human recombinant HDAC3 to IC50 for human recombinant HDAC6
[31] = species: Homo sapiens; experiment: Selectivity ratio of IC50 for human recombinant HDAC2 to IC50 for human recombinant HDAC6
[32] = species: Homo sapiens; experiment: Selectivity ratio of IC50 for human recombinant HDAC1 to IC50 for human recombinant HDAC6
[33] = biological target: Histone deacetylase 11 (Homo sapiens, UniProt Q96DB2); experiment: Inhibition of human recombinant HDAC11 using fluorogenic HDAC substrate class 2a measured after 30 mins by fluorimetry assay
[34] = biological target: Polyamine deacetylase HDAC10 (Homo sapiens, UniProt Q969S8); experiment: Inhibition of human recombinant HDAC10 using fluorogenic HDAC substrate measured after 45 mins by fluorimetry assay
[35] = biological target: T6, Protein deacetylase HDAC6 (Homo sapiens); experiment: Inhibition of HDAC6 in human Meso163 cells assessed as increase in histone H3 acetylation at 20 uM measured after 6 to 20 hrs by Western blot analysis; type: cell-based
Method in brief: (§1)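 Meso 163 mesothelioma and A549 lung adenocarcinoma cells exposed to agent for 6 or 20 h; histone H3 and alpha-tubulin acetylation analysed by western blot with molecular-weight markers.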

[36] = biological target: T6, Protein deacetylase HDAC6 (Homo sapiens); experiment: Inhibition of HDAC6 in human Meso163 cells assessed as increase in alpha tubulin acetylation at 20 uM measured after 6 to 20 hrs by Western blot analysis; type: cell-based
Method in brief: as §1

[37] = biological target: T6, Protein deacetylase HDAC6 (Homo sapiens); experiment: Inhibition of HDAC6 in human A549 cells assessed as increase in histone H3 acetylation at 20 uM measured after 6 to 20 hrs by Western blot analysis; type: cell-based
Method in brief: as §1

[38] = biological target: T6, Protein deacetylase HDAC6 (Homo sapiens); experiment: Inhibition of HDAC6 in human A549 cells assessed as increase in alpha tubulin acetylation at 20 uM measured after 6 to 20 hrs by Western blot analysis; type: cell-based
Method in brief: as §1

[39] = biological target: T6, Protein deacetylase HDAC6 (Homo sapiens); experiment: Inhibition of HDAC6 in human Meso163 cells assessed as upregulation of E-cadherin mRNA expression at 20 uM after 24 hrs by RT-Sybr green PCR analysis; type: cell-based
Method in brief: (§2)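 Meso 163 and A549 cells treated for 24 h; E-cadherin, Sema-3F and p21 mRNA quantified by real-time PCR; means ± S.E.M. of four independent experiments.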

[40] = biological target: T6, Protein deacetylase HDAC6 (Homo sapiens); experiment: Inhibition of HDAC6 in human Meso163 cells assessed as upregulation of semaphorin 3F mRNA expression at 20 uM after 24 hrs by RT-Sybr green PCR analysis; type: cell-based
Method in brief: as §2

[41] = biological target: T6, Protein deacetylase HDAC6 (Homo sapiens); experiment: Inhibition of HDAC6 in human Meso163 cells assessed as upregulation of p21 mRNA expression at 20 uM after 24 hrs by RT-Sybr green PCR analysis; type: cell-based
Method in brief: as §2

[42] = biological target: T6, Protein deacetylase HDAC6 (Homo sapiens); experiment: Inhibition of HDAC6 in human A549 cells assessed as upregulation of E-cadherin mRNA expression at 20 uM after 24 hrs by RT-Sybr green PCR analysis; type: cell-based
Method in brief: as §2

[43] = biological target: T6, Protein deacetylase HDAC6 (Homo sapiens); experiment: Inhibition of HDAC6 in human A549 cells assessed as upregulation of semaphorin 3F mRNA expression at 20 uM after 24 hrs by RT-Sybr green PCR analysis; type: cell-based
Method in brief: as §2

[44] = biological target: T6, Protein deacetylase HDAC6 (Homo sapiens); experiment: Inhibition of HDAC6 in human A549 cells assessed as upregulation of p21 mRNA expression at 20 uM after 24 hrs by RT-Sybr green PCR analysis; type: cell-based
Method in brief: as §2

T1 sequence (Q13547 whole entry): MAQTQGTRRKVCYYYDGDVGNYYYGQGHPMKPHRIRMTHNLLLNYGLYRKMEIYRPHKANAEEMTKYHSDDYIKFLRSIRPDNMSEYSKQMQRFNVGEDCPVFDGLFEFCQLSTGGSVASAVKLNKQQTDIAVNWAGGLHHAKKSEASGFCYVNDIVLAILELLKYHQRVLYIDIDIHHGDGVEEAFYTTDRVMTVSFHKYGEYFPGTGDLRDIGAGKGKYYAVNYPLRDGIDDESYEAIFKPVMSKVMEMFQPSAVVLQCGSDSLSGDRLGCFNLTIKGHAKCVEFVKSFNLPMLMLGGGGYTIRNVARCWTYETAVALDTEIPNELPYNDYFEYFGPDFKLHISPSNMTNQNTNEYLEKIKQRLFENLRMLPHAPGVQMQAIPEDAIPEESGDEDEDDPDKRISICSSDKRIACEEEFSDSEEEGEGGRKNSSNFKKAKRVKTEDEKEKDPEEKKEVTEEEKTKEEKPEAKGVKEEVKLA
T3 sequence (O15379 whole entry): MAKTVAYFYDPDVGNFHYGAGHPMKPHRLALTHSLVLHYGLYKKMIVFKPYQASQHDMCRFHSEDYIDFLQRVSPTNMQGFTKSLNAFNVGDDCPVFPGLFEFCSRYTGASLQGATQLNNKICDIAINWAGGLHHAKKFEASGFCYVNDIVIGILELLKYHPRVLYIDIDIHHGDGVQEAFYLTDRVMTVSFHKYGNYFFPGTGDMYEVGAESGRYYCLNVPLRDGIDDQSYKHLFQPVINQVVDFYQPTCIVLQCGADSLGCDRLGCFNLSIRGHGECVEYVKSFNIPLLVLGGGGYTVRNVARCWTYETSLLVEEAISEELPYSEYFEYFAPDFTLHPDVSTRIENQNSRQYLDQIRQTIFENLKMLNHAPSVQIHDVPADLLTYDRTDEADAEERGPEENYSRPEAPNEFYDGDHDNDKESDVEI
T2 sequence (Q92769 whole entry): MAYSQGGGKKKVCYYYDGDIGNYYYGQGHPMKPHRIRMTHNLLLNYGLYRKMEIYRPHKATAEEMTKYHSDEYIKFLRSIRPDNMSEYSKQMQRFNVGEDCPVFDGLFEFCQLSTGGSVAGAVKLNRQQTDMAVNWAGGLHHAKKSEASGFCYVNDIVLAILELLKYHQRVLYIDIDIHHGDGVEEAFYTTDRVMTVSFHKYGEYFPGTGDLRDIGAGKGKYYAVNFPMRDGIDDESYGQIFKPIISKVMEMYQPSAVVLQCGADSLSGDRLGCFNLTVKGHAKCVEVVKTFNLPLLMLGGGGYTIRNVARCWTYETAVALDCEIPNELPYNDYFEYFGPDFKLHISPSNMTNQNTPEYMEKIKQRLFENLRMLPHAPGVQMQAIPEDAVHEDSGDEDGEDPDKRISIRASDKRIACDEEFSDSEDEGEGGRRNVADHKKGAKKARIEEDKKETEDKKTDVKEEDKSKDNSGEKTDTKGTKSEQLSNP
T4 sequence (P56524 whole entry): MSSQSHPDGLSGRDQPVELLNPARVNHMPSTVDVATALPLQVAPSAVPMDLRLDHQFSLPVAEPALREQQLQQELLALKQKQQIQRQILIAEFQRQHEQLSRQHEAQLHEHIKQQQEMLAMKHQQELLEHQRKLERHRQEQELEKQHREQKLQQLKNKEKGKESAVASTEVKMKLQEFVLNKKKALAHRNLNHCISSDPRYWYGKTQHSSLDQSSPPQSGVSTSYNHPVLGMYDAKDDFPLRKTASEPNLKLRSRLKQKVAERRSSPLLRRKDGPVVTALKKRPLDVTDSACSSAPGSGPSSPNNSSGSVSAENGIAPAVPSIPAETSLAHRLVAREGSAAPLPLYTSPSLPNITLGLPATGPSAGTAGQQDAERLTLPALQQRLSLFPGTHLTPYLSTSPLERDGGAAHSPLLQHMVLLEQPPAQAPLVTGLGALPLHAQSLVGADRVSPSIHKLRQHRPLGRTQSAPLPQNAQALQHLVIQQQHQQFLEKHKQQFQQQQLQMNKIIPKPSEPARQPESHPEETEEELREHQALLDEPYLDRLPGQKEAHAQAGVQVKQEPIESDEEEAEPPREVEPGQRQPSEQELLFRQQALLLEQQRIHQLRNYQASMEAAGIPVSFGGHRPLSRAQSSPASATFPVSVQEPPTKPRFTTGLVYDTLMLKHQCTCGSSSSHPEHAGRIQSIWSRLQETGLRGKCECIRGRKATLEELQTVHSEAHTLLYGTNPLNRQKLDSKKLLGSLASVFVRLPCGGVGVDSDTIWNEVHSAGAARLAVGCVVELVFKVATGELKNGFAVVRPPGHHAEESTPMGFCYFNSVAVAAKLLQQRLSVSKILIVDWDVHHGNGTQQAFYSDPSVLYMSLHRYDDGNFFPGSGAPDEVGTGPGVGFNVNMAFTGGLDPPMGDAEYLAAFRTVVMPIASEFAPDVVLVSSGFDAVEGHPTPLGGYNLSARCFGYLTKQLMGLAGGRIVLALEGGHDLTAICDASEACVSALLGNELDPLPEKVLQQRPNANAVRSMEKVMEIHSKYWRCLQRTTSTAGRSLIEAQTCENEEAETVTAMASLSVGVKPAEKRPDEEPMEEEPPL
T5 sequence (Q9UQL6 whole entry): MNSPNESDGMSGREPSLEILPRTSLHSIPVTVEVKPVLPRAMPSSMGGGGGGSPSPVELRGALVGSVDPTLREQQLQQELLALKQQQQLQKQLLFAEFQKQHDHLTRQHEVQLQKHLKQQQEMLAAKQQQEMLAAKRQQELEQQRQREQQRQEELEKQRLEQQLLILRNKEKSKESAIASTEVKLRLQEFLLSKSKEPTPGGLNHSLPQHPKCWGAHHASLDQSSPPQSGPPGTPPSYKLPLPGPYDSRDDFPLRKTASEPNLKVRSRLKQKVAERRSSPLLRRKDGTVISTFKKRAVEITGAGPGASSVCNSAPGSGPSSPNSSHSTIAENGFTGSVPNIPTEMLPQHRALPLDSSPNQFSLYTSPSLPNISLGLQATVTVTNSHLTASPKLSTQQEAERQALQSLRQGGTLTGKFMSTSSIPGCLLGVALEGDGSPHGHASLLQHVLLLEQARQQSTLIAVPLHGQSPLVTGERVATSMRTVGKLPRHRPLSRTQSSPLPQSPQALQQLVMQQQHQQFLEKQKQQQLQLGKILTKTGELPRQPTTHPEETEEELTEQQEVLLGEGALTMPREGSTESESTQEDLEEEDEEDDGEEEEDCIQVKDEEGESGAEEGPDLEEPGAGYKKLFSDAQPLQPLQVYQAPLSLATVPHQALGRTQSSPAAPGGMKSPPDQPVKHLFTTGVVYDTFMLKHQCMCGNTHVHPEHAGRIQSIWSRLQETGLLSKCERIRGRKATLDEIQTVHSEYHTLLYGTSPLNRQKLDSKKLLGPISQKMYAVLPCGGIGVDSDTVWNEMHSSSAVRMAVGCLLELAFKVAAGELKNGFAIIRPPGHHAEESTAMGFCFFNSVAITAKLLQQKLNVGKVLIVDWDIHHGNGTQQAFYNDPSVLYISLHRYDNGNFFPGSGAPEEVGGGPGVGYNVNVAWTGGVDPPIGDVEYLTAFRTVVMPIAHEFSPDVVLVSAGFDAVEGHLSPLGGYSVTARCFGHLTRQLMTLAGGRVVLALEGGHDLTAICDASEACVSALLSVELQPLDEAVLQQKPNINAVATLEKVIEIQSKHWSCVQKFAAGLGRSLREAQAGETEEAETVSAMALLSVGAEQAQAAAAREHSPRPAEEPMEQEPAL
Sequence of NAD-dependent protein deacetylase sirtuin-2 (Q8IXJ6 whole entry): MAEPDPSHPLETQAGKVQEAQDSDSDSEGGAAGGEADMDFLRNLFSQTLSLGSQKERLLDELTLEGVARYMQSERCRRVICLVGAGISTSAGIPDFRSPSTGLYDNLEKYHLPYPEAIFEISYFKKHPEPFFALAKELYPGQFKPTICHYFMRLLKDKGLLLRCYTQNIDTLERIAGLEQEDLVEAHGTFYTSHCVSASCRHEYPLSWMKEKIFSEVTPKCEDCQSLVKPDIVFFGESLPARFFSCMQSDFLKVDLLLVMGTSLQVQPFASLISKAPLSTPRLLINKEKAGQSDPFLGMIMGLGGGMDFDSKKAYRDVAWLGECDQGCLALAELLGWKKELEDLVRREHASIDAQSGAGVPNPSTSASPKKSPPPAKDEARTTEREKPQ
Sequence of NAD-dependent protein deacetylase sirtuin-1 (Homo sapiens) (Q96EB6 whole entry): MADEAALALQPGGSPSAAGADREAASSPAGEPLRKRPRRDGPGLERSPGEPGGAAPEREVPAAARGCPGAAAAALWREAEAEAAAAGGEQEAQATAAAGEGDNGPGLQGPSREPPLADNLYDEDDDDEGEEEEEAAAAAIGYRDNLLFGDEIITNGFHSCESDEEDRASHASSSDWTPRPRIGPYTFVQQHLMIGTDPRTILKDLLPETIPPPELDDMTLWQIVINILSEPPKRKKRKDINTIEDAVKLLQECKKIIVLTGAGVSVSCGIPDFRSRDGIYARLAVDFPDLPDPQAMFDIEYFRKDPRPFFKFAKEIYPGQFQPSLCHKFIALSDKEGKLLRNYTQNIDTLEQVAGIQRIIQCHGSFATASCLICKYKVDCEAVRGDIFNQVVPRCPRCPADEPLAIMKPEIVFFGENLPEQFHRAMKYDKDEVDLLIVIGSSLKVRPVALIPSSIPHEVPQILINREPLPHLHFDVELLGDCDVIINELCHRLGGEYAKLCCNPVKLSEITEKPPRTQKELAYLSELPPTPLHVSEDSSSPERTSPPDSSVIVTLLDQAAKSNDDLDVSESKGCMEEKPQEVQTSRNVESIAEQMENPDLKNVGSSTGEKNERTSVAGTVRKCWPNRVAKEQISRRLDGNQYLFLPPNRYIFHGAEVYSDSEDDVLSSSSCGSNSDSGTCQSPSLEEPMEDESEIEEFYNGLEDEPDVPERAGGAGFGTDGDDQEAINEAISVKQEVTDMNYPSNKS

EC50 [1]: 8.14 µM
Compound: COC(=O)c1ccc2ccccc2c1OCCCCCCCC(=O)Nc1ccccc1N

IC50 [2]: 7.83 µM
IC50 [3]: 15.8 µM
IC50 [4]: 16 µM
IC50 [5]: 3.9 µM
Compound: CC(=O)Nc1ccc(C(=O)Nc2ccccc2N)cc1 [TACEDINALINE]

IC50 [6]: 17 µM
Compound: Cc1ccc(C(=O)Nc2ccc(S(=O)(=O)O)c3cc(S(=O)(=O)O)cc(S(=O)(=O)O)c23)cc1NC(=O)c1cccc(NC(=O)Nc2cccc(C(=O)Nc3cc(C(=O)Nc4ccc(S(=O)(=O)O)c5cc(S(=O)(=O)O)cc(S(=O)(=O)O)c45)ccc3C)c2)c1 [SURAMIN]

IC50 [7]: Not Active
IC50 [8]: 1.6 µM
EC50 [1]: 7.84 µM
IC50 [2]: 15.6 µM
IC50 [3]: 15.9 µM
IC50 [4]: 62.4 µM
IC50 [5]: 15.7 µM
inhibition [9]: 84.7%
inhibition [10]: 67.1%
inhibition [11]: 87.9%
inhibition [12]: -4.8%
inhibition [13]: 2.8%
inhibition [14]: 104%
inhibition [15]: 93.1%
inhibition [16]: 82.3%
inhibition [17]: 57.2%
inhibition [18]: -2.6%
inhibition [19]: -8.2%
IC50 [20]: 3.5 µM
IC50 [21]: 3.4 µM
IC50 [22]: 1 µM
IC50 [23]: Not Active
IC50 [24]: Not Active
IC50 [25]: 0.095 µM
IC50 [26]: Not Active
Ratio IC50 [27]: 17 to 37
Ratio IC50 [28]: 17 to 37
Ratio IC50 [29]: 17 to 37
Ratio IC50 [30]: 10
Ratio IC50 [31]: 17 to 37
Ratio IC50 [32]: 17 to 37
IC50 [33]: 6.6 µM
IC50 [34]: 1.6 µM
Activity [35]: Active
Activity [36]: Active
Activity [37]: Active
Activity [38]: Active
Activity [39]: Active
Activity [40]: Active
Activity [41]: Active
Activity [42]: Active
Activity [43]: Active
Activity [44]: Active
Compound: COC(=O)c1ccc2ccccc2c1OCCCCCCCC(=O)NO
